Measurements reported in ChEMBL document CHEMBL3244060, “Methotrexate analogues. 8. Synthesis and biological evaluation of bisamide derivatives as potential prodrugs” (J Med Chem, 1977).
Converted amounts (≈) assume the structure as drawn. The source made the active and inactive calls. The calls are words filed in the database; no cut-off is given here.

Columns and labels:
CCRF-CEM = experiment: Cytotoxicity against human CCRF-CEM cells assessed as growth inhibition; type: functional; details: read-out: ID50 (the source's name)
L1210 [1] = experiment: Antitumor activity against mouse L1210 cells allografted in mouse assessed as increase in life span at 0.18 mg/kg, sc administered daily up to death started on day 5 post tumor implantation relative to control; type: functional; details: 120 h, route subcutaneous
L1210 [2] = experiment: Antitumor activity against mouse L1210 cells allografted in mouse assessed as increase in life span at 15 to 525 mg/kg, ip qd administered every 3 days for 7 days; type: functional, organism-based
Method in brief: (§1)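 Mice inoculated ip with 10^5 L1210 cells on day 0. Test agents injected ip in 10% Tween 80 on days 1, 4 and 7; doses 15 to 525 mg/kg. Positive control given as disodium salt in aqueous solution. Test groups of 5, control groups of 10-15. Median survival scored; %ILS = 100 × (T − C)/C.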

Mus musculus = experiment: Toxicity in mouse allografted with mouse L1210 cells at 15 to 525 mg/kg, ip qd administered every 3 days for 7 days; type: organism-based; parameters: dose 15-525 mg/kg, route intraperitoneal; details: in vivo; method in brief: as §1
L1210 [3] = experiment: Antitumor activity against mouse L1210 cells allografted in mouse assessed as increase in life span at 225 mg/kg, ip qd administered every 3 days for 7 days relative to control; type: functional; details: route intraperitoneal
Method in brief: (§2)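 L1210 cells (10^5) implanted ip in mice on day 0. Compounds given ip in 10% Tween 80 on days 1, 4 and 7, at doses from 15 to 525 mg/kg. Methotrexate was given as the disodium salt in aqueous solution. Groups had 5 treated and 10-15 control animals. %ILS = 100 × (T − C)/C, where T and C are median survival days of treated and control mice.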

L1210 [4] = experiment: Antitumor activity against mouse L1210 cells allografted in mouse assessed as median survival time at 225 mg/kg, ip qd administered every 3 days for 7 days; type: functional; details: route intraperitoneal
Method in brief: (§3)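 Mice were inoculated ip with 10^5 L1210 leukemia cells on day 0. Dosing was ip on days 1, 4 and 7 in 10% Tween 80, with the methotrexate disodium salt in water, over 15–525 mg/kg. Survival was recorded in days as the range and median per group, with 5 treated and 10-15 untreated controls.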

L1210 [5] = experiment: Antitumor activity against mouse L1210 cells allografted in mouse assessed as median survival time at 350 mg/kg, ip qd administered every 3 days for 7 days; type: functional; details: route intraperitoneal; method in brief: as §3
L1210 [6] = experiment: Antitumor activity against mouse L1210 cells allografted in mouse assessed as median survival time at 150 mg/kg, ip qd administered every 3 days for 7 days; type: functional; details: route intraperitoneal; method in brief: as §3
Serum = experiment: Prodrug conversion in rat whole serum assessed as formation of methotrexate at 0.006 g measured up to 24 hrs by TLC analysis; type: ADME
Method in brief: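 Fresh rat serum 0.9 mL plus compound 0.006 g in 0.1 mL Me2SO, incubated at 37 °C with gentle shaking for up to 24 h. Cooled on ice, diluted 1.5-fold with methanol to precipitate protein, centrifuged. Supernatant run on fluorescent cellulose TLC developed with 0.5 M phosphate buffer pH 7.4 to detect parent compound and metabolites.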

L1210 [7] = experiment: Antitumor activity against mouse L1210 cells allografted in mouse assessed as median survival time at 525 mg/kg, ip qd administered every 3 days for 7 days; type: functional; details: route intraperitoneal; method in brief: as §3
L1210 [8] = experiment: Antitumor activity against mouse L1210 cells allografted in mouse assessed as increase in life span at 525 mg/kg, ip qd administered every 3 days for 7 days relative to control; type: functional; details: route intraperitoneal; method in brief: as §2
L1210 [9] = experiment: Antitumor activity against mouse L1210 cells allografted in mouse assessed as increase in life span at 150 mg/kg, ip qd administered every 3 days for 7 days relative to control; type: functional; details: route intraperitoneal; method in brief: as §2
[10] = target: Dihydrofolate reductase (Lactobacillus casei) (UniProt P00381); experiment: Inhibition of methotrexate-resistant Lactobacillus casei ATCC 7469 dihydrofolate reductase; details: Lacticaseibacillus casei
Sequence of Dihydrofolate reductase (Lactobacillus casei) (P00381 whole entry): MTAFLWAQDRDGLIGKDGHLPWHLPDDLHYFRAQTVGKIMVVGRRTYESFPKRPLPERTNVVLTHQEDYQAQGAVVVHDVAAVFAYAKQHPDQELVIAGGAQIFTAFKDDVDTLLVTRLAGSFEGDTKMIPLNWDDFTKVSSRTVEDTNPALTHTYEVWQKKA

L1210 [11] = experiment: Antitumor activity against mouse L1210 cells allografted in mouse assessed as increase in life span at 350 mg/kg, ip qd administered every 3 days for 7 days relative to control; type: functional; details: route intraperitoneal; method in brief: as §2

Question: How did the IC50 (CCRF-CEM) turn out when `CN(C)CCNC(=O)CC[C@H](NC(=O)c1ccc(N(C)Cc2cnc3nc(N)nc(N)c3n2)cc1)C(=O)NCCN(C)C` was run?
Answer: > 10 µg/mL

Question: `Nc1nc(N)c2nc(CNc3ccc(C(=O)N[C@@H](CCC(=O)O)C(=O)O)cc3)cnc2n1` [AMINOPTERIN] was tested. Which ILS at 0.18 mg/kg (L1210 [1]) did it give?
Answer: 30%

Question: How did the IC50 (CCRF-CEM) turn out when `CN(Cc1cnc2nc(N)nc(N)c2n1)c1ccc(C(=O)N[C@@H](CCC(=O)NCCCO)C(=O)NCCCO)cc1` was run?
Answer: > 10 µg/mL

Question: `CN(Cc1cnc2nc(N)nc(N)c2n1)c1ccc(C(=O)N[C@@H](CCC(=O)NCCc2ccccc2)C(=O)NCCc2ccccc2)cc1` was tested. Which IC50 (CCRF-CEM) did it give?
Answer: > 10 µg/mL

Question: Which Activity (L1210 [2]) does the source give for `CN(Cc1cnc2nc(N)nc(N)c2n1)c1ccc(C(=O)N[C@@H](CCC(=O)N2CCCC2)C(=O)N2CCCC2)cc1` here?
Answer: inactive

Question: And the Activity (Mus musculus)?
Answer: Toxic

Question: For `CCCNC(=O)CC[C@H](NC(=O)c1ccc(N(C)Cc2cnc3nc(N)nc(N)c3n2)cc1)C(=O)NCCC`, which IC50 (CCRF-CEM) is on record?
Answer: 7 µg/mL (≈ 13 µM)

Question: And the ILS at 225 mg/kg (L1210 [3])?
Answer: 27%

Question: And the MST (L1210 [4])?
Answer: 14 days

Question: And the MST (L1210 [5])?
Answer: 13 days

Question: And the MST (L1210 [6])?
Answer: 11 days

Question: And the Drug metabolism (Serum)?
Answer: metabolite_notdetected

Question: And the MST (L1210 [7])?
Answer: 13 days

Question: And the ILS at 525 mg/kg (L1210 [8])?
Answer: 18%

Question: And the ILS at 150 mg/kg (L1210 [9])?
Answer: 0%

Question: And the ID50 [10]?
Answer: 1.8 ×10⁻⁷ M

Question: What about the ILS at 350 mg/kg (L1210 [11]) of the same compound?
Answer: 18%

Question: Which results are given for `CN(C)CCCNC(=O)CC[C@H](NC(=O)c1ccc(N(C)Cc2cnc3nc(N)nc(N)c3n2)cc1)C(=O)NCCCN(C)C`?
Answer: Activity (L1210 [2]): inactive; Activity (Mus musculus): Toxic

Question: With `CCCCNC(=O)CC[C@H](NC(=O)c1ccc(N(C)Cc2cnc3nc(N)nc(N)c3n2)cc1)C(=O)NCCCC` as the compound, how does the IC50 (CCRF-CEM) read?
Answer: > 10 µg/mL

Question: For `CCC(C)NC(=O)CC[C@H](NC(=O)c1ccc(N(C)Cc2cnc3nc(N)nc(N)c3n2)cc1)C(=O)NC(C)CC` (stereo partly specified), which IC50 (CCRF-CEM) is on record?
Answer: > 10 µg/mL
